Measurements: ChEMBL document CHEMBL1139773, “New fluoro-diphenylchalcogen derivatives to explore the serotonin transporter by PET” (Bioorg Med Chem Lett, 2007)
pKi: −log10 of the molar value.

Columns and labels:
Format in all cases: tissue-based
[1] = target: Sodium-dependent dopamine transporter (Rattus norvegicus, UniProt P23977); test: Displacement of [3H]WIN-35428 from DAT in rat brain
Procedure, shortened: (§1)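 Competition binding in rat cortical and striatal brain homogenates, with tissue assignment per transporter not specified. Radioligands were [3H]WIN 35,428 for DAT, [3H]nisoxetine for NET and [3H]paroxetine for SERT. Ki values are means of two independent experiments, each run in triplicate; some entries come from a single experiment (n = 1, in triplicate).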

[2] = target: T1, Sodium-dependent serotonin transporter (Rattus norvegicus, UniProt P31652); test: Displacement of [3H]paroxetine from SERT in rat brain; procedure, shortened: as §1
[3] = target: Norepinephrine transporter (Rattus norvegicus, UniProt Q9WTR4); test: Displacement of [3H]nisoxetine from NET in rat brain; procedure, shortened: as §1
[4] = target: T1, Sodium-dependent serotonin transporter; test: Displacement of [3H]citalopram from SERT in rat brain

T1 sequence (P31652 whole entry): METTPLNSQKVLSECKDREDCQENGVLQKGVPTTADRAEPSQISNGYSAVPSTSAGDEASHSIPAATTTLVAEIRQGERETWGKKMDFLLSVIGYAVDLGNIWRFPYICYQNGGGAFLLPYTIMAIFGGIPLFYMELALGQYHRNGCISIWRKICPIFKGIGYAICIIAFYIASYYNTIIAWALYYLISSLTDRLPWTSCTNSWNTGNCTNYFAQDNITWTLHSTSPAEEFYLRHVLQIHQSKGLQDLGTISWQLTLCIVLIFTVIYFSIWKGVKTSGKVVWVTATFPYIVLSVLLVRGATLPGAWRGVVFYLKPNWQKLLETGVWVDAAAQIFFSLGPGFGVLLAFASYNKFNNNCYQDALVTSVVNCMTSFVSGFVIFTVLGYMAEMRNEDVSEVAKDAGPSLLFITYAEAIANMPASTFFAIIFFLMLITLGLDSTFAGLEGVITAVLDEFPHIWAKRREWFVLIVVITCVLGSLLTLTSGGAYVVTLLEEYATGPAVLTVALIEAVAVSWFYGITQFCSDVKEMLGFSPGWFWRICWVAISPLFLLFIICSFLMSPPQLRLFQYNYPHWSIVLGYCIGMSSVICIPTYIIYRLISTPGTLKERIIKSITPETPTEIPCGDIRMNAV
Sodium-dependent dopamine transporter, sequence (P23977 whole entry): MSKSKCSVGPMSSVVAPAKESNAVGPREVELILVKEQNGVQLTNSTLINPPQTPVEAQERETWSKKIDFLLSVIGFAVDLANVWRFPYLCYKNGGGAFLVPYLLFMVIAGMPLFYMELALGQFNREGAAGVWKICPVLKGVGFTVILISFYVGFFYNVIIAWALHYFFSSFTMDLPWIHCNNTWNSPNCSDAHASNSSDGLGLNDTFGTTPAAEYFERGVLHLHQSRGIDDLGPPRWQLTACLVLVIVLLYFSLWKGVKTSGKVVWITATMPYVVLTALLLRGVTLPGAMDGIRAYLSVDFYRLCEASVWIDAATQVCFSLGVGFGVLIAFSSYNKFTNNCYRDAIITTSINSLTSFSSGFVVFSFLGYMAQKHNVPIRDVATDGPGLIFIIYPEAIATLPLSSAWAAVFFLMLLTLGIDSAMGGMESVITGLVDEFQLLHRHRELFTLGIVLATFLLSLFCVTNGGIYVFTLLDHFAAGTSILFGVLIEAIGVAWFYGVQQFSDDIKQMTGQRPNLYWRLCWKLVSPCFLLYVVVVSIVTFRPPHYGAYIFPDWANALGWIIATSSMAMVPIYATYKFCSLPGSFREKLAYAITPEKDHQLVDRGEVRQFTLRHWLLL
Norepinephrine transporter, sequence (Q9WTR4 whole entry): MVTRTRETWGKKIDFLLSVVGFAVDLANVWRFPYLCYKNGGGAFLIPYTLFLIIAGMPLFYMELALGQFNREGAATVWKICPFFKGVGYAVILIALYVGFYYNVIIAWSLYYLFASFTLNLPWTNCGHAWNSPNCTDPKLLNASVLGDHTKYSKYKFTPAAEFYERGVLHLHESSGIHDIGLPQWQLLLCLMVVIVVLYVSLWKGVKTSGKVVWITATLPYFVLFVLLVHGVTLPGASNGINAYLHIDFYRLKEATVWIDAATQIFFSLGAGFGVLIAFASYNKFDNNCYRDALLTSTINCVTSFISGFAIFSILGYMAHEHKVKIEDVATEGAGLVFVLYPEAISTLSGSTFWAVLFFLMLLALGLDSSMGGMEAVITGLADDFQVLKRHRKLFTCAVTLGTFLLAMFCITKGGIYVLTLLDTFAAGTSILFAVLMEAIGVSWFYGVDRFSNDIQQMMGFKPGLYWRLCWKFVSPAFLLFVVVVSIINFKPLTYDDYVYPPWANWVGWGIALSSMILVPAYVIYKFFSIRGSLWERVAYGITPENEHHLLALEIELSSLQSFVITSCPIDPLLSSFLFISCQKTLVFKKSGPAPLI

| Compound | pKi [1] | pKi [2] | pKi [3] | pKi [4] |
| --- | --- | --- | --- | --- |
| CN(C)Cc1ccccc1Oc1ccc(F)cc1N | 5.36 | 7.87 | 5.97 | – |
| Cc1ccc(Sc2ccc(F)cc2CN(C)C)c(N)c1 | 5.44 | 9.57 | 5.98 | – |
| CN(C)Cc1cc(F)ccc1Oc1ccc(C#N)cc1N | 4.17 | 8.54 | 5.26 | – |
| Cc1ccc(Oc2ccc(F)cc2CN(C)C)c(N)c1 | 5.55 | 8.15 | 6.29 | – |
| CN(C)Cc1cc(F)ccc1Sc1ccc(C#N)cc1N | 4.85 | – | 4.75 | 9.55 |
| CN(C)Cc1cc(Cl)ccc1Oc1ccc(F)cc1N | 5.60 | – | 5.56 | 8.69 |
| CN(C)Cc1cc(F)ccc1Sc1ccc(Cl)cc1N | 5.74 | 9.46 | 6.04 | – |
| Cc1ccc(Sc2ccccc2CN(C)C)c(N)c1 | 5.38 | 9.21 | – | – |
